Experimental data collected from several papers.
Protocols differ between the studies behind these lines.
FLT3 D835Y: Receptor-type tyrosine-protein kinase FLT3 (FLT3, Homo sapiens, UniProt P36888, D835Y)
FLT3 N841I: Receptor-type tyrosine-protein kinase FLT3 (FLT3, Homo sapiens, UniProt P36888, N841I)
FLT3 autoinhibited: Receptor-type tyrosine-protein kinase FLT3, autoinhibited (FLT3, Homo sapiens, UniProt P36888)
FLT3 R834Q: Receptor-type tyrosine-protein kinase FLT3 (FLT3, Homo sapiens, UniProt P36888, R834Q)
FLT3 F691L/ITD: Receptor-type tyrosine-protein kinase FLT3 (FLT3, Homo sapiens, UniProt P36888, F691L/ITD)
FLT3 D835H: Receptor-type tyrosine-protein kinase FLT3 (FLT3, Homo sapiens, UniProt P36888, D835H)
FLT3 D835V: Receptor-type tyrosine-protein kinase FLT3 (FLT3, Homo sapiens, UniProt P36888, D835V)
FLT3: Receptor-type tyrosine-protein kinase FLT3 (FLT3, Homo sapiens, UniProt P36888)
FLT3 K663Q: Receptor-type tyrosine-protein kinase FLT3 (FLT3, Homo sapiens, UniProt P36888, K663Q)

| Structure (SMILES) | target | test | setting | remaining binding |
| --- | --- | --- | --- | --- |
| CCS(=O)(=O)c1cc2cc(C[C@@](O)(CC(C)(C)c3ccc(F)cc3C(N)=O)C(F)(F)F)[nH]c2cn1 | FLT3 D835Y | cell-free assay, competition with immobilised ligand | 1 µM | 99% |
| C[C@@H](c1ccc(-n2cnc3c(N)ncnc32)cc1)N1CCc2nn(C)c(Cc3ccccc3)c2C1=O | FLT3 D835Y | binding, competition with immobilised ligand | 0.1 µM | 100% |
| CN(C)c1nccc(-c2cnc3ncccn23)n1 | FLT3 N841I | binding | 1 µM | 72% |
| Cc1nccc(COC(=O)N2C[C@@H]3[C@@H](CNC(=O)c4ccc5[nH]nnc5c4)[C@@H]3C2)n1 | FLT3 autoinhibited | cell-free assay, competition with immobilised ligand | 1 µM | 93% |
| O=C(Nc1c[nH]nc1C(=O)NC1CCNCC1)c1cc(F)cc(F)c1 | FLT3 R834Q | binding, competition with immobilised ligand | 1 µM | 94% |
| O=C(c1ccc(Nc2ncc(Cl)c(-c3ccc(Cl)s3)n2)cc1)N1CCC(N2CCCC2)CC1 | FLT3 F691L/ITD | binding, competition with immobilised ligand | 1 µM | 1.8% |
| CC(C)CC(=O)N1CCc2nc(-c3ccc(Br)cc3)nc(N(C)Cc3ccccc3)c2C1 | FLT3 F691L/ITD | cell-free assay, competition with immobilised ligand | 0.1 µM | 68% |
| CCN1CCN(Cc2ccc(C(=O)Nc3ccc(C)c(Oc4ccc5c(c4)CC(=O)N5)c3)cc2C(F)(F)F)CC1 | FLT3 D835H | binding, competition with immobilised ligand | 1 µM | 100% |
| C[C@@H]1CCN(c2nccc(-c3cnn4ncccc34)n2)C1 | FLT3 autoinhibited | binding | 1 µM | 78% |
| COc1cc(-c2cn(C3CCc4c(F)cccc4N(CC(F)(F)F)C3=O)nn2)ccc1-n1cnc(C)c1 (centres unmarked) | FLT3 D835V | cell-free assay, competition with immobilised ligand | 1 µM | 97% |
| O=C(c1ccc(Nc2ncc(Cl)c(-c3cc4ccccc4s3)n2)cc1)N1CCC(N2CCCC2)CC1 | FLT3 autoinhibited | binding, competition with immobilised ligand | 1 µM | 27% |
| NS(=O)(=O)c1cc(NC(=O)Cc2ccccc2)ccc1Oc1cccc(Cl)c1 | FLT3 | cell-free assay, competition with immobilised ligand | 1 µM | 100% |
| CN(CCCC(F)(F)F)c1nccc(-c2cnn3ncccc23)n1 | FLT3 D835V | binding | 1 µM | 84% |
| CS(=O)(=O)N1CCCC(NC(=O)[C@H](CCC2CCCCC2)NC(=O)c2ccc(CNc3ncnc4c3nnn4-c3ccccc3)cc2)C1 (some centres unmarked) | FLT3 | cell-free assay, competition with immobilised ligand | 0.1 µM | 82% |
| F[C@@H]1CCN(c2nccc(-c3cnn4ncccc34)n2)C1 | FLT3 D835Y | binding | 1 µM | 61% |
| O=C(NCCCN1CCOCC1)c1ccc(Nc2ncc(Cl)c(-c3ccc(Cl)s3)n2)cc1 | FLT3 R834Q | binding, competition with immobilised ligand | 1 µM | 7.4% |
| CC1CCCN1c1nccc(-c2cnn3ncccc23)n1 (centres unmarked) | FLT3 K663Q | binding | 1 µM | 100% |
| COc1cnc(Nc2cccc(S(N)(=O)=O)c2)nc1N1CCN(c2ccccc2)CC1 | FLT3 D835H | binding, competition with immobilised ligand | 1 µM | 94% |
| O=c1nc(-c2ccccn2)sc2ccccc12 | FLT3 N841I | binding, competition with immobilised ligand | 1 µM | 74% |
| O=C(c1ccc(Nc2nccc(-c3cc4ccccc4s3)n2)cc1)N1CCC(N2CCCC2)CC1 | FLT3 K663Q | binding, competition with immobilised ligand | 1 µM | 37% |
| N[C@H]1CCN(c2nccc(-c3cnn4ncccc34)n2)C1 | FLT3 D835H | binding | 1 µM | 92% |
| O=C(NCCCN1CCOCC1)c1ccc(Nc2nccc(-c3cc4ccccc4s3)n2)cc1 | FLT3 F691L/ITD | binding, competition with immobilised ligand | 1 µM | 37% |
| c1cnn2ncc(-c3ccnc(N4CCC45COC5)n3)c2c1 | FLT3 R834Q | binding | 1 µM | 82% |
